Experiment [1] addresses T1, Adenosine receptor A1 (Rattus norvegicus, UniProt P25099).
T1 sequence (P25099 whole entry): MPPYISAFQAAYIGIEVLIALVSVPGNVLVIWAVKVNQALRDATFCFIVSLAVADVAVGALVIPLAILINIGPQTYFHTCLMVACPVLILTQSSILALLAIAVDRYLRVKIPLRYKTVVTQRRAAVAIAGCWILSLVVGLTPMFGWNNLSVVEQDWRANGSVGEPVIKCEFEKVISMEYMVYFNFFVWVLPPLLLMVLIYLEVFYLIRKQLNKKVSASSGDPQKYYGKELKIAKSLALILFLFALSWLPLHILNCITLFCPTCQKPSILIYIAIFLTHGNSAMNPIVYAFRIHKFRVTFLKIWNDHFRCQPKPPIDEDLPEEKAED
Kind of experiment: Displacement of [3H]DPCPX from Adenosine A1 receptor of rat cortical membrane. The essentials:
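Competition binding on rat brain cortex membranes, displacing the A1 radioligand [3H]DPCPX. Displacement experiments run without GTP.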

Experiment [2] concerns the target Adenosine receptor A2a (Rattus norvegicus) (UniProt P30543). Kind of experiment: Percent displacement of [3H]ZM-241385 from A2A receptor in rat striatal membrane at 10 uM. The class given is cell membranes. Particulars: Striatum. (In general: In a radioligand displacement assay an active substance lowers the binding of a labelled ligand.)
For experiment [3], the target named is T2, Adenosine receptor A3 (Homo sapiens) (UniProt P0DMS8).
T2 sequence (whole entry): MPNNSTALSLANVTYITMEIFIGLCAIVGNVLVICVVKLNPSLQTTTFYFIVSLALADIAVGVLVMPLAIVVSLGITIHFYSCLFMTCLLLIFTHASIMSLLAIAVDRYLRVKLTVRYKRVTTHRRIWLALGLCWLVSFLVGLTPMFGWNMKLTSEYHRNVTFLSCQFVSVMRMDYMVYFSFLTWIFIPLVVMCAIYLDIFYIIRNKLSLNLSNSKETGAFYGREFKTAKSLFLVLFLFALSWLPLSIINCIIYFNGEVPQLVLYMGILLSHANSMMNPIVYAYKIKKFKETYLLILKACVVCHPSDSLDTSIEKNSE
Kind of experiment: Percent displacement of [125I]-AB MECA from human Adenosine A3 receptor expressed in HEK 293 cells at 1 uM. The class given is cell-based. Particulars: HEK293.

The values that follow come from ChEMBL document CHEMBL1133891, “Substituted 4-phenyl-2-(phenylcarboxamido)-1,3-thiazole derivatives as antagonists for the adenosine A(1) receptor” (Bioorg Med Chem Lett, 2001).

Molecules are shown by their SMILES.

Chain of Adenosine receptor A2a (Rattus norvegicus) (P30543 whole entry): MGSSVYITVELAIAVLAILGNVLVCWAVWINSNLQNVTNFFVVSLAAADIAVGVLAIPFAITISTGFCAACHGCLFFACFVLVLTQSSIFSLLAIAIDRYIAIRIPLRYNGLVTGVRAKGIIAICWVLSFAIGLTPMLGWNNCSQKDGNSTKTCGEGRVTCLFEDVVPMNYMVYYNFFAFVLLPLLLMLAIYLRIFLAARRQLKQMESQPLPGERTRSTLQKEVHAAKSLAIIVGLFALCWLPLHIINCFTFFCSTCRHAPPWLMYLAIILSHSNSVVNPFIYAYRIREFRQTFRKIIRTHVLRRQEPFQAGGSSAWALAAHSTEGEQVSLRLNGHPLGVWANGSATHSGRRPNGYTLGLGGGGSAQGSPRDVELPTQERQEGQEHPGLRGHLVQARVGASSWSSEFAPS

The term Ki denotes a measure of affinity in units of concentration, obtained from inhibition or displacement. Turning to `O=C(Nc1nc(-c2ccccc2)cs1)c1ccc(Cl)cc1`, the Ki in experiment [1] amounted to 18 nM. Also, the results for the Displacement in experiment [2] and in experiment [3] were 15% and 63%, respectively.

Consider `O=C(Nc1nc(-c2ccccc2)cs1)c1ccc(Br)cc1`, for which the Ki in experiment [1] was 33 nM. Moreover, the Displacement in experiment [2] was determined as 14%; in experiment [3], 58%.

As to `CC(C)(C)c1ccc(C(=O)Nc2nc(-c3ccccc3)cs2)cc1`, the Displacement in experiment [2] is 2%; in experiment [3], 27%.

In turn, `O=C(Nc1nc(-c2ccccc2)cs1)c1ccc(C(F)(F)F)cc1` displayed a Ki in experiment [1] of 165 nM. The Displacement in experiment [2] was determined as 0%; in experiment [3] it was 18%.

`Cc1ccc(C(=O)Nc2nc(-c3ccccc3)cs2)cc1` showed a Ki in experiment [1] of 36 nM. For the same compound, the Displacement in experiment [2] was 13%; in experiment [3], 66%.

On to `O=C(Nc1nc(-c2ccccc2)cs1)c1ccccc1`, for which, in experiment [1], affinity was put at a Ki of 39 nM. Besides, the Displacement in experiment [2] was 21%; in experiment [3], 42%.

Consider `O=C(Nc1nc(-c2ccccc2)cs1)c1ccc(Cl)cc1Cl`, for which the affinity in experiment [1], expressed as Ki, was 58 nM. Further, the Displacement in experiment [2] turned out to be 17%; in experiment [3], 22%.

In turn, `O=C(Nc1nc(-c2ccccc2)cs1)c1ccc([N+](=O)[O-])cc1` yielded a Ki in experiment [1] of 22 nM. The Displacement was 9% in experiment [2] and 35% in experiment [3].

In experiment [1], `O=C(Nc1nc(-c2ccccc2)cs1)c1ccc(Cl)c(Cl)c1` yielded a Ki of 59 nM. Moreover, the Displacement in experiment [2] was 6%; in experiment [3] it was 20%.

In experiment [1], `O=C(Nc1nc(-c2ccccc2)cs1)c1cccc(Cl)c1` registered a Ki of 86 nM. Also, the values for the Displacement in experiment [2] and in experiment [3] were 3% and 42%, respectively.
